Results published in the EternaBench riboswitch data.

Tested on: MS2 coat protein
Test: apparent Kd, MS2 coat protein; higher = weaker binding; RNA-MaP array
Procedure, shortened: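 For each design, the apparent Kd is the median of binding-curve fits across its clusters. Designs measured on fewer than 10 clusters were dropped. The RNAs were transcribed from sequenced DNA templates on an Illumina sequencing chip and incubated at room temperature, with or without input ligand, with fluorescently labeled MS2 coat protein at 1.5 nM to 3 μM.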

[1] = designed as: ON switch for flavin mononucleotide, no ligand
[2] = ligand present: flavin mononucleotide, designed as: ON switch for flavin mononucleotide
[3] = designed as: OFF switch for flavin mononucleotide, no ligand
[4] = ligand present: flavin mononucleotide, designed as: OFF switch for flavin mononucleotide
[5] = designed as: ON switch for tryptophan, no ligand
[6] = ligand present: tryptophan, designed as: ON switch for tryptophan
[7] = designed as: OFF switch for tryptophan, no ligand
[8] = ligand present: tryptophan, designed as: OFF switch for tryptophan

UUCGUCGGACACACACAUGAGGAUCACCCAUGUAUCUCAAUCAGAAGGGUAUCACCGGAUAGGGUACAGGAUAUGACUACUAUA
apparent Kd [1]: 43 nM
apparent Kd [2]: 22.3 nM

ACACCUAUAGUGAGGAUAUAGAUCGAAACAAUCGACAAGAAGGCACAUGAGGAUCACCCAUGUAAGGCGCAAAU
apparent Kd [3]: 6.55 nM
apparent Kd [4]: 5.97 nM

GUGUACAUGAGGAUCACCCAUGUGAGAGCCACAUAGGGCCAGAAGGAUAUCUAUACUACCGCGUCAGAGAAGGUCUGUUGAUUU
apparent Kd [1]: 33.2 nM
apparent Kd [2]: 24.9 nM

AUCUUUGUAGGAUAUCCUGAGGCAAACAUGAGGAUCACCCAUGUCCCAAGAAUGACUAAAGGAGAAGGACACUCGG
apparent Kd [3]: 20.6 nM
apparent Kd [4]: 20.7 nM

ACGAAACAAGCGGCCGCCACUUCGUGGUGCUAAGGCUUGAUACUACAUGAGGAUCACCCAUGUCGAAGGACCGGGCUUGCGACUG
apparent Kd [5]: 53.9 nM
apparent Kd [6]: 51.9 nM

CUCUAAUAAUAUUUCAACAUGAGGAUCACCCAUGUAAUCAGCAAGGAUAUGGUCUUGAUAAGAACCCAGAAGGUGCAUAUAGAU
apparent Kd [1]: 22.7 nM
apparent Kd [2]: 14.9 nM

CAUCGUCGGUCGGCCGCCACUACUGGACAUGAGGAUCACCCAUGUGGCCCGCUGUAUUAACCGCGUAGGACCGGGACGGGAGGUA
apparent Kd [7]: 30 nM
apparent Kd [8]: 32.9 nM

GAUACGCAGUCGGCCGCCACUUGCUAAGGUGACAAACCAAAACAUGAGGAUCACCCAUGUCUGAUAAGGACCGGGACCACCAUGG
apparent Kd [5]: 79.5 nM
apparent Kd [6]: 81.1 nM

CGUUAAGGCGAGAAGGUGCCGUCCAACAUGAGGAUCACCCAUGUCGGUCGGUGAAUCAAGAGACGCAAGGAUAUCGACAUUAAC
apparent Kd [3]: 3.01 nM
apparent Kd [4]: 3.46 nM

CCGUAUCGACCAGGAUAUUCAAUAGCGCCACAUGAGGAUCACCCAUGUUUAUAUCUUCAUGGAAGGAAGAAGGGGUACAAGCGG
apparent Kd [3]: 199 nM
apparent Kd [4]: 240 nM

GAUCUAUCAGGAUAUAAGGCCUUGAACAUGAGGAUCACCCAUGUCCUCUUGGUUGCCGCGUUAGAAGGGAUGUGUU
apparent Kd [3]: 202 nM
apparent Kd [4]: 171 nM

CCGCUCGGGACAUGAGGAUCACCCAUGUUACCUUGCCGUGAGAGAAGGGACACGGCCAGCUCAUGUCAGGAUAUCUCAGCGUAU
apparent Kd [1]: 48.3 nM
apparent Kd [2]: 12.4 nM

UACGUAUUAGGAGGAUAUGGCCCUCAUCUUUGACAUGAGGAUCACCCAUGUGGACAUUACGCCACCCAGAAGGCCUUGCUCGGA
apparent Kd [3]: 468 nM
apparent Kd [4]: 344 nM

CGAAGAAAACGGAAAUCAAUAACAUGAGGAUCACCCAUGUCUCAGGAUAUAAGAGAAGGAUGUAGUUAGAAGGGAGAGUUAUGU
apparent Kd [1]: 54.7 nM
apparent Kd [2]: 42.4 nM

CUUUACAUAUGUAUGUGGGUUACAUGAGGAUCACCCAUGUGAAGAAGGCUCACCUCAAGCGCAAGAGAGGAUAUUCACGGGUCC
apparent Kd [3]: 60.8 nM
apparent Kd [4]: 104 nM

CAGCCACAUGAGGAUCACCCAUGUGAUGAUACCAGCUUCGUCUUAAGCCCUUGGCAGCAUAUCUCUUUGUUCUCAUACAUAGCAU
apparent Kd (designed as: ON switch for theophylline, no ligand): 11.1 nM
apparent Kd (ligand present: theophylline, designed as: ON switch for theophylline): 12.3 nM

UUUAUAAUCGUAAGGAUAUCCGCGUUAGUCCACCCGGAGAAGGUACAUGAGGAUCACCCAUGUGAACUAUGGGU
apparent Kd [3]: 24.4 nM
apparent Kd [4]: 28.5 nM

UUGCUCCAUCAGAAGGUCUACGCACAUGAGGAUCACCCAUGUUCUGGAAUCAUCUUGUGUGCCAAGAAGGAUAUGACUUCAAGU
apparent Kd [3]: 545 nM
apparent Kd [4]: 363 nM

ACAACUCUCACAGGAUAUUGACAUGAGGAUCACCCAUGUAAUCCAGGGCGAACAUAGGACUGACACAAGAAGGGUGACACCAUC
apparent Kd [1]: 20.1 nM
apparent Kd [2]: 16.1 nM

AUUGGAGACUGGUACAUGAGGAUCACCCAUGUUAAUAACAGUAGAAGGCCCGCGGUUAGAAGAUGGGAGGAUAUACACGUGGGU
apparent Kd [3]: 10.4 nM
apparent Kd [4]: 17.8 nM

UACGUGGAUGCGGCCGCCACUGCUCUGAGCGAGUUGCUCUAUGGACAUGAGGAUCACCCAUGUCACAGGACCGGGCACGCUUUAA
apparent Kd [5]: 10.4 nM
apparent Kd [6]: 9.67 nM

GAGCACUUAGGAUAUUGGUUGACACACAUGAGGAUCACCCAUGUGAUUCCUGCCUUUAACCAAGAAGGAAGAGUAU
apparent Kd [3]: 14.7 nM
apparent Kd [4]: 13.5 nM

UGCCUAAAGUCGGCCGCCACUGAUGGUAUCCUCUCCUCGAGGUCACACAUGAGGAUCACCCAUGUCAGGACCGGGACUAGUGAGA
apparent Kd [7]: 7.89 nM
apparent Kd [8]: 10.4 nM

ACAUGAGGAUCACCCAUGUAAUAUAUAAAGACUAAAACUAGUUAGGAUAUAUCACAUGUACAGGGAUAGAAGGAACUAGUCUGC
apparent Kd [1]: 7.15 nM
apparent Kd [2]: 5.84 nM

GCGGGACUGUAGAAGGGUUAUCCUUAAGGUCUGAUCACAUGAGGAUCACCCAUGUAACGGGUGGAACAGGAUAUACCAGAUCGC
apparent Kd [3]: 42 nM
apparent Kd [4]: 48.4 nM

CCUAACUGCGAGAAGGUACAGCGAUAGUGACUGUAAGGAUAUCGGGCGGUGCAUAUCUUAGUAAUACAUGAGGAUCACCCAUGU
apparent Kd [3]: 8.7 nM
apparent Kd [4]: 6.82 nM

UUAGCACAUGAGGAUCACCCAUGUCAGGAUAUACGGAAUGUCCUCUACAGGGCGCGCUGUAGAAGGGACCGGGC
apparent Kd [3]: 9.53 nM
apparent Kd [4]: 9.76 nM

AGUGCAAAUGUAGGAUAUGGACAUGAGGAUCACCCAUGUCAUUAAUAUUAUCGGUCCAAUUUUCUCCAGAAGGACAAAGGCUUG
apparent Kd [3]: 11.6 nM
apparent Kd [4]: 10.1 nM

CCCAACAUGAGGAUCACCCAUGUUCCGGGUCGAGGACCGGUACGGCCGCCACUCGGUAUGAUGGGUGUGCAGCGUAUCUGCACCA
apparent Kd [5]: 38.5 nM
apparent Kd [6]: 17.2 nM

GUCUCACAGAUAGGAUAUGGUUUUCACAUGAGGAUCACCCAUGUAAAUCCUAAAGUAAGUGGAGGCCAGAAGGAUCCGGUACAG
apparent Kd [3]: 32.2 nM
apparent Kd [4]: 35.1 nM

GUGGGCCGGGUAGGAUAUCGACAUGAGGAUCACCCAUGUGUGAGUUGAUGAACUCACGGAUAGCCCGAGAAGGACCUCAGGGCU
apparent Kd [1]: 17.9 nM
apparent Kd [2]: 16.2 nM

UCCAUGUUAGGAUAUCGGCCACCUUCGACAAAAGUGUACUGCGAGAAGGAACAUGAGGAUCACCCAUGUCUGGG
apparent Kd [3]: 416 nM
apparent Kd [4]: 104 nM

ACGUUCCUGAGAGGAUAUUCCAACAUGAGGAUCACCCAUGUAGAUGGUCGAUGCUUCCAUUCAGCGAAGAAGGCUCUAAAGGGC
apparent Kd [3]: 22.3 nM
apparent Kd [4]: 15.7 nM

AGCCAAUAAGGAUAUACAUUUAGAGAUCAUCGUACAAAGUAACAUGAGGAUCACCCAUGUAGAAGGUAUGCAGC
apparent Kd [3]: 10.2 nM
apparent Kd [4]: 11.3 nM

UUGUUCAGCCUAGGAUAUGGGCAAACAUGAGGAUCACCCAUGUUGAGGCUACCACAAAGCCUGCACCAGAAGGAGGCCUAUACG
apparent Kd [1]: 9.27 nM
apparent Kd [2]: 5.71 nM

GGUCCCGUAGGAUAUUGCUCAUUGUACAUGAGGAUCACCCAUGUGACUACACUGCACUGGCAAGAAGGACGUUGAU
apparent Kd [3]: 83.2 nM
apparent Kd [4]: 50.2 nM

GAUUUGUGAGGAUAUCAUUAGAAACAAGUAUGAGGCGAAAGUGAGAAGGCACAUGAGGAUCACCCAUGUUGGAA
apparent Kd [3]: 15 nM
apparent Kd [4]: 15.7 nM

GCCUAGGGUCAAGGAUAUCACCCAGUGGUCCGUACAUGAGGAUCACCCAUGUCACCGGGAACGGGUGAGAAGGUGAAAAGUCGA
apparent Kd [1]: 13.9 nM
apparent Kd [2]: 9.93 nM

CUUAGGUGAGGAUAUCCUGAAUGGGUCGCUACCAGCCGUUCGGAGAAGGCACAUGAGGAUCACCCAUGUUUUGA
apparent Kd [3]: 34.6 nM
apparent Kd [4]: 25.5 nM

AGGCAACAUGAGGAUCACCCAUGUCAGGAUAUAGUAAACACAAAUACGAGAAAUAUAACUAGAAGGGACAUAAU
apparent Kd [3]: 16.6 nM
apparent Kd [4]: 18.5 nM

CGCAGCAUCUAGAAGGGCGAAUCAACAAUACAACUAGUGAACAUGAGGAUCACCCAUGUAAUGACGCAGGAUAUAGUAGCAAAG
apparent Kd [1]: 26.5 nM
apparent Kd [2]: 13.7 nM

UAUUUAUCUAUUGUGACAAACAUGAGGAUCACCCAUGUAUACAGAAGGCAUUACCGAAUCUCGGAUGAGGAUAUGUUAUGGAGU
apparent Kd [3]: 14 nM
apparent Kd [4]: 33.9 nM

CCAACCUGUCGAGCACCAUAACAUGAGGAUCACCCAUGUAUCAGAAGGUGUGUGAGUAAGGAAGACAAGGAUAUGACUCGACGC
apparent Kd [1]: 16.9 nM
apparent Kd [2]: 12.7 nM

UCUUUCUUUAAAGAACACAUGAGGAUCACCCAUGUUCAAGGGCAGGAUAUGAGUAUCUGUUCGGAUCAGAAGGGCCCAACAGGU
apparent Kd [1]: 36 nM
apparent Kd [2]: 29.5 nM

UUGAUCUCGUAGAAGGGAGAGAUUGAGGGCUUCUCAGGAUAUACGAAUCCUCUGUGGCUAUGUUACAUGAGGAUCACCCAUGUC
apparent Kd [3]: 791 nM
apparent Kd [4]: 355 nM

AUUCAAAUAACAGGAUAUGACAUAAACUACGAAUCAGAAGGGUUACAUAAAUCAACAUGAGGAUCACCCAUGUAUACUCCACAA
apparent Kd [1]: 17.5 nM
apparent Kd [2]: 11.7 nM

UCUAAAAUCGGAGGAUAUUACGAAGACAUGAGGAUCACCCAUGUAGUGGAACACAUAAGUCGCUCUAAGAAGGCCGCAAUUGAC
apparent Kd [3]: 29.5 nM
apparent Kd [4]: 34.6 nM
